We go through nine molecules from ChEMBL document CHEMBL2062466, “Synthesis, DNA binding and antileishmanial activity of low molecular weight bis-arylimidamides” (Eur J Med Chem, 2012).

Bounds are passed on as bounds.

Series [1] has as its system Leishmania amazonensis. As to the kind of experiment: Antileishmanial activity against intracellular Leishmania amazonensis. It is filed as functional, organism-based.
In series [2] the test system is Nucleic Acid. As to the kind of experiment: Binding affinity to poly(dA-dT)n DNA assessed as increase in melting temperature at 0.3 mol compound per mole of DNA by spectrophotometry. It is filed as nucleic-acid assay. The essentials:
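Thermal melting monitored by UV absorbance in 1 cm quartz cuvettes, heated at 0.5 °C/min under thermistor control. CAC 10 buffer: cacodylic acid 10 mM, EDTA 1 mM, NaCl 100 mM, pH 7.0. DNA concentration set from absorbance at 260 nm. Complex at 0.3 mol compound per mol DNA, with DNA alone as control. ΔTm taken from the peak of first-derivative (dA/dT) curves.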

Series [3] in a line: Selectivity index, ratio of IC50 for rat L6 cells to IC50 for intracellular Leishmania donovani. It is filed as toxicity, cell-based.
For series [4], the system named is L6. As to the kind of experiment: Cytotoxicity against rat L6 cells. It is filed as cell-based.
Series [5] has as its system Mus musculus. As to the kind of experiment: Toxicity in uninfected mouse assessed as induction of severe tremors at 30 mg/kg, ip measured 10 mins post dose. It is filed as organism-based. The arrangement: dose 30 mg/kg, route intraperitoneal. The conditions noted are these: in vivo.
The subject of series [6] is Leishmania donovani. As to the kind of experiment: Antileishmanial activity against intracellular Leishmania donovani. It is filed as functional, organism-based.
Series [7] deals with Mus musculus. The series can be described thus: Toxicity in uninfected mouse assessed as induction of severe tremors at 10 mg/kg, ip measured 40 mins post dose. It is filed as organism-based. The arrangement: dose 10 mg/kg, route intraperitoneal. The conditions noted are these: in vivo.

As to `Cl.Cl.N=C(Nc1ccc(Oc2ccc(NC(=N)c3ccccn3)cc2)cc1)c1ccccn1`, the IC50 (usually the point on the concentration scale where inhibition reaches its midpoint) in series [1] stood at 0.67 µM; in series [4], 5 µM; in series [6] it was 0.028 µM. Moreover, the ΔTm – broadly, the shift of the melting midpoint relative to a reference – in series [2] was 5.2 °C. For the same molecule, the “Selectivity Index” value in series [3] was found to be 178. Also, the Activity entry in series [5] is listed as “Toxic”.

For the molecule `N=C(Nc1ccc(COCc2ccc(NC(=N)c3ccccn3)cc2)cc1)c1ccccn1`, the half-maximal inhibitory concentration (IC50) in series [1] was 1.1 µM; in series [4], 21.6 µM. Also, the shift in melting temperature (ΔTm) in series [2] stood at 4 °C.

In the case of `CC(C)Oc1cc(NC(=N)c2ccccn2)ccc1-c1ccc(NC(=N)c2ccccn2)cc1OC(C)C.Cl.Cl`, the half-inhibitory concentration (IC50) in series [1] came to 0.14 µM; in series [4], 22.9 µM; in series [6], 0.025 µM. Moreover, the thermal shift (ΔTm) in series [2] was 0.1 °C. Also, the “Selectivity Index” value in series [3] stood at 916. Further, in series [5], the Activity result was “Toxic”.

For `CC(C)Oc1cc(NC(=N)c2ccccn2)ccc1-c1ccc(-c2ccc(NC(=N)c3ccccn3)cc2OC(C)C)o1`, the thermal shift (ΔTm) in series [2] was determined as 6 °C. This molecule also had a concentration for half-maximal inhibition (IC50) in series [4] of 3 µM.

Turning to `N=C(Nc1ccc(NC(=N)c2ncccn2)cc1)c1ncccn1`, the ΔTm in series [2] stood at 0 °C. The concentration for half-maximal inhibition (IC50) in series [4] was greater than 207 µM.

On to `Cl.Cl.N=C(Nc1ccc(-c2ccc(NC(=N)c3ccccn3)cc2)cc1)c1ccccn1`, for which the Activity result in series [7] and in series [5] was “Toxic” each time. Further, the IC50 in series [1] amounted to 0.76 µM; in series [4], 46.9 µM; in series [6], 0.079 µM. In addition, the ΔTm in series [2] is 6 °C. Also, the “Selectivity Index” value in series [3] amounted to 594.

Take `N=C(Nc1ccc(NC(=N)c2ccccn2)cc1)c1ccccn1`: the IC50 in series [1] is greater than 10 µM; in series [4] it was greater than 212 µM. Besides, the shift in melting temperature (ΔTm) in series [2] was 0 °C.

As to `N=C(Nc1ccccn1)c1ccc(C(=N)Nc2ccccn2)cc1`, the IC50 in series [1] is 5.1 µM; in series [4] it was greater than 202 µM. Besides, the shift in melting temperature (ΔTm) in series [2] was 0.5 °C.

In the case of `N=C(Nc1ccc(Cc2ccc(NC(=N)c3ccccn3)cc2)cc1)c1ccccn1`, the IC50 was greater than 10 µM in series [1] and 93.5 µM in series [4]. The thermal shift (ΔTm) in series [2] came out at 2.1 °C.
